Source: ChEMBL document CHEMBL4130546, “Structures of the Largest Amphidinol Homologues from the Dinoflagellate Amphidinium carterae and Structure-Activity Relationships” (J Nat Prod, 2017)

Experiments:
Aspergillus niger = test: Antifungal activity against Aspergillus niger NBRC 31032 after 2 days by paper disk method; type: functional
Outline: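 A. niger grown 2 days at 25 °C in glucose/peptone broth, spread on agar of the same medium (1.5% agar). Samples in MeOH spotted on 8 mm paper disks, up to 60 μg/disk; after 2 days at 25 °C the inhibition zone was measured and minimum effective concentration recorded.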

Erythrocyte = test: Hemolytic activity in human erythrocytes after 18 hrs by colorimetric method; type: ADME, cell-based
Outline: (§1)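 Human RBCs washed in PBS (pH 7.4) by centrifugation and diluted to a 1% suspension (~1.7 × 10^7 cells/mL). 190 μL suspension mixed with 10 μL sample (up to 80 μM) or PBS; water-lysed RBCs served as 100%. Incubated at 37 °C for 18 h, centrifuged, supernatant absorbance read at 450 nm. % hemolysis and EC50 taken from dose-response curves.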

Lipid bilayer [1] = test: Membrane disrupting activity in POPC large unilamellar vesicles assessed as calcein AM dye leakage at 80 uM by fluorescence assay relative to control; type: physicochemical
Outline: (§2)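 Calcein-loaded LUVs of POPC or POPC/Chol (9:1 mol) freed of external dye on Sepharose 4B in Tris-HCl pH 7.5, EDTA, NaCl. Vesicles diluted in PBS to 27 μM lipid and fluorescence read (ex 490/em 517 nm). Sample added and fluorescence re-read, then Triton X-100 added to give 100% leakage.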

Lipid bilayer [2] = test: Membrane disrupting activity in POPC/cholesterol large unilamellar vesicles assessed as calcein AM dye leakage at 20 uM by fluorescence assay relative to control; type: physicochemical; outline: as §2
Lipid bilayer [3] = test: Membrane disrupting activity in POPC/cholesterol large unilamellar vesicles assessed as calcein AM dye leakage at 80 uM by fluorescence assay relative to control; type: physicochemical; outline: as §2
Lipid bilayer [4] = test: Membrane disrupting activity in POPC large unilamellar vesicles assessed as calcein AM dye leakage at 20 uM by fluorescence assay relative to control; type: physicochemical; outline: as §2
[5] = Hemolytic activity in human erythrocytes at 20 uM after 18 hrs by colorimetric method; type: ADME, cell-based, Erythrocyte; details: read-out: Activity; outline: as §1
Lipid bilayer [6] = test: Membrane disrupting activity in large unilamellar vesicles assessed as calcein AM dye leakage at 10 uM by fluorescence assay relative to control; type: physicochemical
Outline: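 Calcein-loaded POPC or POPC/cholesterol (9:1 mol ratio) LUVs, with excess dye removed by Sepharose 4B gel filtration in Tris-HCl pH 7.5 containing 1 mM EDTA and 150 mM NaCl. Lipid at 27 μM in PBS. Fluorescence (ex 490/em 517 nm) read before and after adding compound. Triton X-100 was then added to define 100% leakage.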

Row | SMILES | MEC (Aspergillus niger) [µg] | EC50 (Erythrocyte) [nM] | Activity (Lipid bilayer [1]) [%] | Activity (Lipid bilayer [2]) [%] | Activity (Lipid bilayer [3]) [%] | Activity (Lipid bilayer [4]) [%] | hemolysis at 18 h, 20 µM [5] [%] | Activity (Lipid bilayer [6]) [%]
1 | C=CCC/C=C/C=C/C=C/CC/C=C/C(O)C(O)C1OC(C(O)C(O)C(=C)CCC(O)C2CC(O)C(O)C(C(O)C(O)/C=C(\C)CCC(O)CC(O)C(O)C(C)CC(O)C(O)CC(C)CC/C=C/CC(O)CO)O2)CC(O)C1O (stereo not given) | 8 | 1200 | – | – | – | – | – | –
2 | C=CCC/C=C/C=C/C=C/CC/C=C/C(O)C(O)C1OC(C(O)C(O)C(=C)CCC(O)C2CC(O)C(O)C(C(O)C(O)/C=C(\C)CCC(O)CC(O)C(O)C(C)CC(O)C(O)CCCC(O)CCCC(O)CCCC(O)/C=C/CC(O)/C=C/CC(O)CO)O2)CC(O)C1O (stereo not given) | 6 | 2900 | – | – | – | – | – | –
3 | C=CCC/C=C/C=C/C=C/CC/C=C/C(O)C(O)[C@@H]1O[C@@H](C(O)C(O)C(=C)CCC(O)[C@H]2C[C@@H](O)[C@@H](O)[C@H](C(O)C(O)/C=C(\C)CCC(O)CC(O)C(O)C(C)CC(O)CC(C)/C=C(\C)CC(O)CC(C)CCC(O)CC(O)C(O)C(C)CC(O)CC(O)C(O)C(C)C(O)CCCC(O)CCCC(O)CCCC(O)/C=C/CC(O)/C=C/CO)O2)C[C@@H](O)[C@H]1O (stereo not given in full) | >15 | > 10000 | 20 | < 50 | 20 | < 50 | – | –
4 | C=CCC/C=C/C=C/C=C/CC/C=C/C(O)C(O)[C@@H]1O[C@@H](C(O)C(O)C(=C)CCC(O)[C@H]2C[C@@H](O)[C@@H](O)[C@H](C(O)C(O)/C=C(\C)CCC(O)CC(O)C(O)C(C)CC(O)CC(C)/C=C(\C)CC(O)CC(C)CCC(O)CC(O)C(O)C(C)C(O)CCCC(O)CCCC(O)CCCC(O)/C=C/CC(O)/C=C/CO)O2)C[C@@H](O)[C@H]1O (stereo not given in full) | >15 | 1000 to 3000 | 20 | < 50 | 20 | < 50 | < 100 | –
5 | C=C/C=C/CC/C=C/C=C/C=C/CC/C=C/[C@H](O)[C@H](O)[C@@H]1O[C@@H]([C@H](O)[C@H](O)C(=C)CC[C@@H](O)[C@H]2C[C@@H](O)[C@@H](O)[C@H]([C@@H](O)[C@H](O)/C=C(\C)CC[C@H](O)C[C@H](O)[C@H](O)[C@@H](C)C[C@H](O)[C@@H](O)CCCCC[C@@H](O)CCC[C@@H](O)/C=C/C[C@@H](O)/C=C/C[C@@H](O)CO)O2)C[C@@H](O)[C@H]1O | – | – | – | – | – | – | – | 100
6 | C=CCC/C=C/C=C/C=C/CC/C=C/C(O)C(O)C1OC(C(O)C(O)C(=C)CCC(O)C2CC(O)C(O)C(C(O)C(O)/C=C(\C)CCC(O)CC(O)C(O)C(C)CC(O)CC(C)/C=C(\C)CC(O)CC(C)CC(O)C3CC(O)C(O)C(CC(O)CC(O)CO)O3)O2)CC(O)C1O (stereo not given) | 6 | 1700 | – | – | – | – | – | –
